Each block holds one compound with its values, some of them ahead of it. Residues, ends and D or L forms follow the SMILES beside them. *: point of attachment. Cbz = O=C(OCc1ccccc1)*; CH2F = FC*
How the values were obtained:
[1] = molecular target: T1, Recombinant human caspase-10 (Homo sapiens, UniProt Q92851); assay: M867 potency against recombinant human caspase-10; format: biochemical
T1 sequence (Q92851 220-415 limits assumed): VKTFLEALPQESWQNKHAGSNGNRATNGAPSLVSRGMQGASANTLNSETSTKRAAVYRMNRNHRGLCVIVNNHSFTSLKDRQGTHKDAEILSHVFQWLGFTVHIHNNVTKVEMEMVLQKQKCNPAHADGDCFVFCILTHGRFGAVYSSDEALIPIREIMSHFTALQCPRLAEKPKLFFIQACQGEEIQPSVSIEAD
T1 sequence (Q92851 416-521 limits assumed): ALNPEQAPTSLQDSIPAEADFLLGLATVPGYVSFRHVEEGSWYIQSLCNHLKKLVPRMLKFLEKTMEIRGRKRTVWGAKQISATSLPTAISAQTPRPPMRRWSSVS

[2] = molecular target: T2, Recombinant human caspase-4 (Homo sapiens, UniProt P49662); assay: M867 potency against recombinant human caspase-4; format: biochemical
T2 sequence (P49662 81-270 limits assumed): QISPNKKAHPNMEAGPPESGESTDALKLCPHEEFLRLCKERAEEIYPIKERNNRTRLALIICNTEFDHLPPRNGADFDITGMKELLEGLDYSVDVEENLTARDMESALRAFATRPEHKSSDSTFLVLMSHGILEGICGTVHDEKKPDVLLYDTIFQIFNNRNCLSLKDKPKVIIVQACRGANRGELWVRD
T2 sequence (P49662 290-377 limits assumed): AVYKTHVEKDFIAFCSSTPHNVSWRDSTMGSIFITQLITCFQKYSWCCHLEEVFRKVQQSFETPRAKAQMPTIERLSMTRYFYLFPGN

[3] = test system: αII-spectrin cleavage in thymocytes; assay: αII-spectrin cleavage in the thymus of CLP-induced septic rats; format: in vivo, rat; conditions: for Spectrin cleavage OD (±SE): thymus 24 h
Summary of the method: (§1)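 CLP then followed: the ligated cecum was pierced through and through with a 20-gauge cannula and a silk thread was left in place for leakage. Shams had the cecum exteriorized only. Rats got 1 c.c. saline s.c., then a 2 ml/kg i.v. bolus of vehicle or test compound and 2 ml/h/kg infusion for 24 h. In the titration, doses were 0–10 mg/kg/h with one rat per dose. Thymus taken 24 h post-surgery.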

[4] = molecular target: T3, Recombinant human caspase-7 (Homo sapiens, UniProt P55210); assay: M867 potency against recombinant human caspase-7; format: biochemical
T3 sequence (P55210 24-198 limits assumed): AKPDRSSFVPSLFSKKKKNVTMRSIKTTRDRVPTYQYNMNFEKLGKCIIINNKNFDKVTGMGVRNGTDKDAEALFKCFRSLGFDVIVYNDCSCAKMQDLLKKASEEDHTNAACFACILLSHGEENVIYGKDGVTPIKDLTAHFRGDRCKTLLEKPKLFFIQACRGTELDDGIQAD
T3 sequence (P55210 207-303 limits assumed): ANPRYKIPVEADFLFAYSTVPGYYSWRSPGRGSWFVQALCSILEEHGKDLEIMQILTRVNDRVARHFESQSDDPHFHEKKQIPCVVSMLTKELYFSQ

[5] = test system: DNA fragmentation in cultured primary rat thymocytes; assay: DNA fragmentation; format: cell-based
Summary of the method: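 Thymocytes were cultured for 24 h at 10 × 10^6 cells/ml in CytoSF4 plus l-glutamine and antibiotics, with test compound at a range of concentrations. Cells fixed 30 min on ice in 70% EtOH and stained in PBS/0.1% Triton X-100/RNase A/25 μg/ml PI. Subdiploid DNA by flow cytometry, 20,000 events, duplicate samples, debris gated out on forward scatter. IC50 by 4-parameter fit.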

[6] = molecular target: Recombinant human caspase-8 (Homo sapiens, UniProt Q14790); assay: M867 potency against recombinant human caspase-8; format: biochemical
Recombinant human caspase-8, sequence (Q14790 217-374 limits assumed): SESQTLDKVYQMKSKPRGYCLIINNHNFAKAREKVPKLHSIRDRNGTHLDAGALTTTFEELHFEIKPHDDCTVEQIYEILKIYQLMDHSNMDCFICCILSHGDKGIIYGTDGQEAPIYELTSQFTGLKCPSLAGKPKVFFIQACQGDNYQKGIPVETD
Recombinant human caspase-8, sequence (Q14790 385-479 limits assumed): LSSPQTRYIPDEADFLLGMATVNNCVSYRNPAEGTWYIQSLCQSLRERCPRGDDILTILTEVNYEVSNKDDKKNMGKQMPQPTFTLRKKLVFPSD

[7] = test system: basal apoptotic parameters; assay: Basal apoptotic parameters in sham-operated animals; format: in vivo, rat; conditions: sham-operated animals (unpublished data)
[8] = molecular target: T4, Recombinant human caspase-2 (Homo sapiens, UniProt P42575); assay: M867 potency against recombinant human caspase-2; format: biochemical
T4 sequence (P42575 170-325 limits assumed): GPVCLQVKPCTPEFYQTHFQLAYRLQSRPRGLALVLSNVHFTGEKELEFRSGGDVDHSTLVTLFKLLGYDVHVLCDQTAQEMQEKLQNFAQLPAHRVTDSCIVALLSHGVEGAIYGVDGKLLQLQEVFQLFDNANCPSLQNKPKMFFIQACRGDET
T4 sequence (P42575 348-452 limits assumed): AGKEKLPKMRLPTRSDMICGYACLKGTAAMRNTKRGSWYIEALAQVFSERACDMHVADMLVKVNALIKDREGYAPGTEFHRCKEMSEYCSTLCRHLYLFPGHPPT

[9] = molecular target: T5, Recombinant human caspase-5 (Homo sapiens, UniProt P51878); assay: M867 potency against recombinant human caspase-5; format: biochemical
T5 sequence (P51878 137-327 limits assumed): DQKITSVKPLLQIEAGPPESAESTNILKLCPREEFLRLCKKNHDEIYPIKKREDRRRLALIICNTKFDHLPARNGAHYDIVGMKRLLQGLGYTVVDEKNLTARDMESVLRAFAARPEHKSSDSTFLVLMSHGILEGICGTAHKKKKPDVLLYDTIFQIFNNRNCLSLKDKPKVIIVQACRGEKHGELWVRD
T5 sequence (P51878 347-434 limits assumed): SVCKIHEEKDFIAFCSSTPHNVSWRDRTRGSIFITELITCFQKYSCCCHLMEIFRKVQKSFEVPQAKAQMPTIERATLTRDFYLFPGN

[10] = molecular target: T6, Recombinant human caspase-1 (Homo sapiens, UniProt P29466); assay: M867 potency against recombinant human caspase-1; format: biochemical
T6 sequence (P29466 120-297 limits assumed): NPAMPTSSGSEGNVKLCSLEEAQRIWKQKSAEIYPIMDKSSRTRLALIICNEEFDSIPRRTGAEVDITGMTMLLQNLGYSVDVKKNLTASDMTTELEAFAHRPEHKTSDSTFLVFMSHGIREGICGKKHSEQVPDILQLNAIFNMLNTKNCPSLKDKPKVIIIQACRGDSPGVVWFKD
T6 sequence (P29466 317-404 limits assumed): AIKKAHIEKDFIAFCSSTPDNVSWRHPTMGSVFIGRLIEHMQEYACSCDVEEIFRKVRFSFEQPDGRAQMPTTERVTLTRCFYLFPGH

[11] = test system: DNA fragmentation in thymocytes; assay: DNA fragmentation; format: in vivo, rat; conditions: for Percentage of subdiploid cells (±SE): thymus 24 h
Summary of the method: as §1

caspase-3 processing = assay: Caspase-3 Western blotting on thymus extracts of CLP rats dosed with M867; format: in vivo, rat; conditions: all M867 doses
Summary of the method: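 Female Sprague-Dawley rats (250–300 g) had CLP via a 20-gauge through-and-through cecal puncture with a silk wick. Test compound was given as an i.v. femoral catheter bolus (2 ml/kg) then infused at 0–10 mg/kg/h for 24 h (vehicle n = 6; n = 1 per dose). Thymus lysates (40 μg, heat-denatured) were run on 10–20% SDS-PAGE and probed with rabbit anti-caspase-3 (1:2,000) and HRP anti-rabbit, with chemiluminescent detection.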

[12] = molecular target: T7, Recombinant human caspase-3 (Homo sapiens, UniProt P42574); assay: M867 potency against recombinant human caspase-3; format: biochemical
T7 sequence (P42574 29-175 limits assumed): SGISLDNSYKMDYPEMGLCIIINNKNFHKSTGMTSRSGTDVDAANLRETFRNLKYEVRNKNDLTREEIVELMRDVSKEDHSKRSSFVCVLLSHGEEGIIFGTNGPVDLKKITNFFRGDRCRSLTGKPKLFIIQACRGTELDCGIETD
T7 sequence (P42574 176-277 limits assumed): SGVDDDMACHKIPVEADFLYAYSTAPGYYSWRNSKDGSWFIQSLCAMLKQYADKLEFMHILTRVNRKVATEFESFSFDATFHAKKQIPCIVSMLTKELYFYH

[13] = molecular target: T8, Recombinant human caspase-6 (Homo sapiens, UniProt P55212); assay: M867 potency against recombinant human caspase-6; format: biochemical
T8 sequence (P55212 24-179 limits assumed): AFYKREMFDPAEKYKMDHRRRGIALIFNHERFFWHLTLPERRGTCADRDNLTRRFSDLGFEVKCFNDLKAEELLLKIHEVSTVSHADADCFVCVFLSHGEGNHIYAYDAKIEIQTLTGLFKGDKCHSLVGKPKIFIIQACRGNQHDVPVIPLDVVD
T8 sequence (P55212 194-293 limits assumed): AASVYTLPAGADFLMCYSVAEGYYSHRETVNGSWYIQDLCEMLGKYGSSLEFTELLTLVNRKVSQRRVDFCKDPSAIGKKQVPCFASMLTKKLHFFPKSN

[14] = Drug levels in plasma, blood and spleen of rats under continuous i.v. infusion; format: in vivo; conditions: rat, intravenous, 2 mg/kg/h
Summary of the method: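 Test compound was given to rats by continuous i.v. infusion after a 2 ml/kg bolus, delivered at 2 ml/h/kg for 24 h. Dose rates were 2 mg/kg/h for plasma and spleen levels, and 0.5 or 1.5 mg/kg/h for blood levels.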

[15] = test system: αII-spectrin cleavage in cultured primary rat thymocytes; assay: αII-spectrin cleavage in cultured primary rat thymocytes; format: cell-based; conditions: read-out: IC50 spectrin, average of two to four experiments (single for zVAD-fmk and M808)
Summary of the method: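 Rat thymocytes, isolated by tissue grinding in cold PBS/glucose/glutamine/1% FBS and filtered, were kept 24 h at 10 × 10^6 cells/ml in CytoSF4 with l-glutamine and antibiotics over a test compound concentration series. The read-out is the caspase-3-generated p120 αII-spectrin neoepitope. IC50 from a 4-parameter curve fit.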

[16] = crude extrapolation, septic rats (Fig. 4)
[17] = septic rats, continuous i.v. infusion

Ki [1]: 29500 nM
Ki [2]: 495 nM
in vivo IC50 αII-spectrin cleavage [3, 16]: 0.5 mg/kg/h
Ki [4]: 8.9 nM
Ki [6]: 4030 nM
Ki [8]: > 100000 nM
Ki [9]: 805 nM
Ki [10]: 107 nM
in vivo IC50 DNA fragmentation [11, 16]: 2 mg/kg/h
Ki [12]: 1.4 nM
Ki [13]: 3440 nM
concentration at 24 h ([14]; plasma): 650 ± 180 nM
concentration at 24 h ([14]; spleen): 370 ± 100 nM
SMILES: CCCCCN(C)CC(=O)[C@H](CC(=O)O)NC(=O)[C@H](CC)n1cc(C(C)(C)C)nc(NCc2nonc2C)c1=O [M867, (3S)-3-({(2S)-2-[5-tert-butyl-3-{[(4-methyl-1,2,5-oxadiazol-3-yl)methyl]amino}-2-oxopyrazin-1(2H)-yl]butanoyl}amino)-5-[methyl(pentyl)amino]-4-oxopentanoic acid]
reduction of αII-spectrin cleavage in thymocytes ([3]; CLP rats, i.v. infusion over 24 h after CLP, first experiment (Fig. 2 C, n = 10)): 88%
Spectrin cleavage OD (±SE) ([3]; CLP rats, first experiment (n = 10; vehicle 0.97, sham 0.21)): 0.30 ± 0.01 OD
Spectrin cleavage OD (±SE) ([3]; CLP rats, second experiment (n = 4-5; vehicle 0.58, sham 0.12)): 0.18 ± 0.01 OD
inhibition of αII-spectrin cleavage ([3]; septic rats, 2 mg/kg/h): almost complete inhibition
doses achieving abolition of αII-spectrin cleavage [3, 17]: below 2 mg/kg/h
effect on DNA fragmentation ([5]; 0.1 μM, cultured thymocytes): without affecting
effect on basal apoptotic parameters [7]: no effect
reduction of DNA fragmentation in thymocytes ([11]; CLP rats, i.v. infusion over 24 h after CLP, first experiment (Fig. 2 D, n = 10)): 57%
Percentage of subdiploid cells (±SE) ([11]; CLP rats, first experiment (n = 10; vehicle 25.12, sham 1.23)): 11.61 ± 2.95%
Percentage of subdiploid cells (±SE) ([11]; CLP rats, second experiment (n = 4-5; vehicle 33.49, sham 0.37)): 13.25 ± 4.70%
drug levels needed to inhibit DNA cleavage compared with αII-spectrin cleavage ([11]; experimental peritonitis, rats): fourfold
doses fully inhibiting DNA fragmentation [11, 17]: above 5 mg/kg/h
effect on DNA fragmentation in dose titration ([11]; septic rats, doses up to 10 mg/kg/h): almost abrogated
caspase-3 processing (caspase-3 processing): processed equally well

IC50 ([5]; read-out: IC50 subdiploid, cultured rat thymocytes, average of two to four experiments (single for zVAD-fmk and M808)): 25000 nM
IC50 [15]: 600 nM
SMILES: COC(=O)C[C@H](NC(=O)[C@H](C)NC(=O)[C@@H](NC(=O)OCc1ccccc1)C(C)C)C(=O)CF [zVAD-fmk, zVAD-fluoromethyl ketone, reference compound] (Cbz-Val-Ala-Asp(OMe)-CH2F)
